Results published in ChEMBL document CHEMBL1138317, “Antibacterial oxazolidinones possessing a novel C-5 side chain. (5R)-trans-3-[3-Fluoro-4- (1-oxotetrahydrothiopyran-4-yl)phenyl]-2- oxooxazolidine-5-carboxylic acid amide (PF-00422602), a new lead compound” (J Med Chem, 2007).
Values after ≈ are worked out from the molar mass of the structure shown. Active and inactive are the calls of the source. The rule behind the calls is not given here.

Experiments:
[1] = Half life in dog at 20 mg/kg, po; format: ADME, organism-based, Canis lupus familiaris; design: dose 20 mg/kg, route oral; conditions: in vivo
[2] = target: T1, Amine oxidase [flavin-containing] A (Homo sapiens, UniProt P21397); assay: Inhibition of human recombinant MAOA
T1 sequence (P21397 whole entry): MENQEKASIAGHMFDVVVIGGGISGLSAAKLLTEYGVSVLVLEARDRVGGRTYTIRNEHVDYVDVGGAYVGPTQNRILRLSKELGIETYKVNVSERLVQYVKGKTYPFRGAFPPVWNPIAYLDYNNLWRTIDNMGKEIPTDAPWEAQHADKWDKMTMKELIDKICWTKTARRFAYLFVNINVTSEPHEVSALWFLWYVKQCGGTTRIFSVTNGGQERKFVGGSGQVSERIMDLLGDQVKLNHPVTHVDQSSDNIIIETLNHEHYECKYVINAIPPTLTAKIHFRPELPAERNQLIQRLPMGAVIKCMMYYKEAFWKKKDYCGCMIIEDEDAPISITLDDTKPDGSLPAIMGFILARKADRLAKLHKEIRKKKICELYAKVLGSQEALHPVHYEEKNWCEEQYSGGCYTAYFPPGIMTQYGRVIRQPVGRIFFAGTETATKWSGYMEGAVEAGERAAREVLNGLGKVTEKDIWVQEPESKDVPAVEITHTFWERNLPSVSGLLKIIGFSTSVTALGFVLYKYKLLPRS

[3] = AUC (0 to 24 hrs) in Sprague-Dawley rat plasma at 200 mg/kg/day, po after 14 days; format: ADME, organism-based; design: dose 200 mg/kg/day, time < 24 hr, route oral
Method in brief: (§1)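 Female Sprague-Dawley rats received vehicle or drug by oral gavage daily for 14 days, at doses of 40-1000 (mg/kg)/day across the studies. End points were moribundity or lethality, hematology (RBC, hemoglobin, hematocrit, reticulocytes), bone marrow M:E ratio and plasma AUC(0-24).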

Staphylococcus aureus [4] = assay: Antibacterial activity against levofloxacin-oxacillin-resistant Staphylococcus aureus UC76 SA1 by micro-broth technology; format: functional
Method in brief: (§2)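 Drug-resistant panel strains (levofloxacin/oxacillin-resistant S. aureus, levofloxacin/penicillin-resistant S. pneumoniae, vancomycin-resistant E. faecalis and E. faecium). Broth microdilution MIC in µg/mL; value reported as MIC90 across the strains of each resistant group.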

Streptococcus pneumoniae [5] = assay: Antibacterial activity against levofloxacin-penicillin-resistant Streptococcus pneumoniae SV1 SP3 by microbroth technology; format: functional; method in brief: as §2
[6] = Cmax in Sprague-Dawley rat at 20 mg/kg, po; format: ADME, organism-based; design: dose 20 mg/kg, route oral; conditions: in vivo
[7] = Volume of distribution at steady state in mouse at 4 mg/kg, iv; format: ADME, organism-based; design: dose 4 mg/kg, route intravenous; conditions: in vivo, read-out: Vdss
Rattus norvegicus [8] = assay: Effect on hematology in Sprague-Dawley rat assessed as decrease in reticulocytes at 600 mg/kg/day, po after 14 days; format: ADME, organism-based; design: route oral; scale not given: the % may be the effect or the level left; conditions: in vivo, 336 h; method in brief: as §1
[9] = Cmax in mouse at 20 mg/kg, po; format: ADME, organism-based; design: dose 20 mg/kg, route oral; conditions: in vivo
[10] = Clearance in mouse at 4 mg/kg, iv; format: ADME, organism-based; design: dose 4 mg/kg, route intravenous; conditions: in vivo
Enterococcus = assay: Bacteriostatic activity against Enterococcus after 48 hrs by time kill study; format: functional, organism-based
Cytochrome P450 3A4 = Cytochrome P450 3A4 (Homo sapiens, UniProt P08684); assay: Inhibition of human liver microsome CYP3A4; format: ADME, microsomes
Sequence of Cytochrome P450 3A4 (P08684 whole entry): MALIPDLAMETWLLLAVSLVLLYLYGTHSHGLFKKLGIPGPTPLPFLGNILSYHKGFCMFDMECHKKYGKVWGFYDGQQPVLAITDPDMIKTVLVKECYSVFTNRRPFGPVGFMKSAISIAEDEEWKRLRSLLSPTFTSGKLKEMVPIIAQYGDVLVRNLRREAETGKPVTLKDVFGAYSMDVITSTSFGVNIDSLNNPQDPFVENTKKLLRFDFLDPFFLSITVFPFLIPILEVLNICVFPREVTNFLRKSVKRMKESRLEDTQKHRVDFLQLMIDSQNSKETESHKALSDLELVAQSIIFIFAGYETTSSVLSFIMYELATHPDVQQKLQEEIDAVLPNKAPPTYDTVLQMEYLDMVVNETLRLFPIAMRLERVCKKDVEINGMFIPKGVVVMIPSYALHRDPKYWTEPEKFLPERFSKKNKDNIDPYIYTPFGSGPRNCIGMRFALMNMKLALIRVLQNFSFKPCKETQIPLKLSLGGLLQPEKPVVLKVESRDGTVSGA
Method in brief: (§3)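 Done in duplicate with 0.03-0.2 mg/mL human liver microsomes, 1 mM NADPH and 50 mM potassium phosphate, pH 7.4. Probe substrates: 30 µM phenacetin (1A2), 7.5 µM diclofenac (2C9), 50 µM […], 10 µM dextromethorphan (2D6), and 50 µM phenacetin, 50 µM midazolam or 1.5 µM felodipine (3A4). Drug was tested at 0-1000 µM. Reactions were quenched with ice-cold acetonitrile after 7-30 min and analysed by LC/MS.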

Cytochrome P450 2D6 = Cytochrome P450 2D6 (Homo sapiens, UniProt P10635); assay: Inhibition of human liver microsome CYP2D6; format: ADME, microsomes; method in brief: as §3
Sequence of Cytochrome P450 2D6 (P10635 whole entry): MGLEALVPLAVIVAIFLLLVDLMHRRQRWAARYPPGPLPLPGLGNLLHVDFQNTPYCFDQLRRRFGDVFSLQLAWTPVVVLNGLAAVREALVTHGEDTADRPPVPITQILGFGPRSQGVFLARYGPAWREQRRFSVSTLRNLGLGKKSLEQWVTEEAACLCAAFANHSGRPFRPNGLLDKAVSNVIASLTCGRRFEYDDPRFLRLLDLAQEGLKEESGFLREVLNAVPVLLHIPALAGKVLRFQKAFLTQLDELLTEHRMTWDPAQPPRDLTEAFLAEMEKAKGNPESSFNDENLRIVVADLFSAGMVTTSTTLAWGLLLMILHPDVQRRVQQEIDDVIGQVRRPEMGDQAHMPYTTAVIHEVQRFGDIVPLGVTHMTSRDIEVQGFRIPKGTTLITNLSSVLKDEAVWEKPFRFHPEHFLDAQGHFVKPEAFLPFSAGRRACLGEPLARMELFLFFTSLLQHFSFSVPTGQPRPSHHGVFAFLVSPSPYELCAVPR

[11] = Half life in Sprague-Dawley rat at 20 mg/kg, po; format: ADME, organism-based; design: dose 20 mg/kg, route oral; conditions: in vivo
Cytochrome P450 2C19 = Cytochrome P450 2C19 (Homo sapiens, UniProt P33261); assay: Inhibition of human liver microsome CYP2C19; format: ADME, microsomes; method in brief: as §3
Sequence of Cytochrome P450 2C19 (P33261 whole entry): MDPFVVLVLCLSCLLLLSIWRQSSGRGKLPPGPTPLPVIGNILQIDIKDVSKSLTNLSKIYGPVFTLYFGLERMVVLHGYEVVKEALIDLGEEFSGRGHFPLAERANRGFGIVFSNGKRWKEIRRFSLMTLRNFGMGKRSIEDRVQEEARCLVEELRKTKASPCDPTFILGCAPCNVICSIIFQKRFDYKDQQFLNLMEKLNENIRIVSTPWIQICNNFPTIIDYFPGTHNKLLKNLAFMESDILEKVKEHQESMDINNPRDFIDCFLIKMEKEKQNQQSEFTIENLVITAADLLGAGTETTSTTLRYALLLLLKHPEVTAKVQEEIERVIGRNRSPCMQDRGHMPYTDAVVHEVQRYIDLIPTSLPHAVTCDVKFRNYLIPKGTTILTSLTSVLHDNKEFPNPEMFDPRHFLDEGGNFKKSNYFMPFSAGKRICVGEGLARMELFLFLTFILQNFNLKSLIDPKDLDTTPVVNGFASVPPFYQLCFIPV

Rattus norvegicus [12] = assay: Effect on hematology in Sprague-Dawley rat assessed as increase in hematocrit at 600 mg/kg/day, po after 14 days; format: ADME, organism-based; design: route oral; conditions: in vivo, 336 h; method in brief: as §1
Enterococcus faecium = assay: Antibacterial activity against vancomycin-resistant Enterococcus faecium by micro-broth technology; format: functional; method in brief: as §2
Canis familiaris [13] = assay: AUC in dog at 20 mg/kg, po; format: ADME, organism-based, Canis lupus familiaris, Plasma; design: dose 20 mg/kg, route oral; conditions: in vivo
Rattus norvegicus [14] = assay: AUC in Sprague-Dawley rat at 20 mg/kg, po; format: ADME, organism-based, Plasma; design: dose 20 mg/kg, route oral; conditions: in vivo
Escherichia coli = assay: Inhibition of protein synthesis in Escherichia coli by cell-free transcription-translation assay; format: functional
Method in brief: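 E. coli cell-free coupled transcription/translation run in microtiter format with a luciferase reporter; luminescence was the read-out for protein synthesis.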

Moraxella catarrhalis = assay: Antibacterial activity against Moraxella catarrhalis by microbroth technology; format: functional
Method in brief: (§4)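 MIC determined by broth microdilution, reported in µg/mL.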

Rattus norvegicus [15] = assay: Toxicity in Sprague-Dawley rat at 600 mg/kg/day, po after 14 days; format: organism-based; design: route oral; conditions: in vivo, 336 h; method in brief: as §1
Staphylococcus aureus [16] = assay: Antibacterial activity against methicillin-resistant Staphylococcus aureus SA1417 by micro-broth technology; format: functional
Staphylococcus = assay: Bacteriostatic activity against Staphylococcus after 48 hrs by time kill study; format: functional, organism-based
[17] = Half life in mouse at 20 mg/kg, po; format: ADME, organism-based; design: dose 20 mg/kg, route oral; conditions: in vivo
Staphylococcus aureus [18] = assay: Antibacterial activity against Staphylococcus aureus UC76 in po dosed CD1 mouse systemic infection model assessed as mortality after 7 days; format: functional
Rattus norvegicus [19] = assay: Effect on hematology in Sprague-Dawley rat assessed as increase in hemoglobin at 600 mg/kg/day, po after 14 days; format: ADME, organism-based; design: route oral; conditions: in vivo, 336 h; method in brief: as §1
Haemophilus influenzae = assay: Antibacterial activity against Haemophilus influenzae by micro-broth technology; format: functional; method in brief: as §4
Rattus norvegicus [20] = assay: Effect on hematology in Sprague-Dawley rat assessed as increase in red blood cells at 600 mg/kg/day, po after 14 days; format: ADME, organism-based; design: route oral; conditions: in vivo, 336 h; method in brief: as §1
Enterococcus faecalis = assay: Antibacterial activity against vancomycin-resistant Enterococcus faecalis MGH2 EF1 by microbroth technology; format: functional; method in brief: as §2
[21] = Cmax in dog at 20 mg/kg, po; format: ADME, organism-based, Canis lupus familiaris; design: dose 20 mg/kg, route oral; conditions: in vivo
[22] = AUC (0 to 24 hrs) in Sprague-Dawley rat plasma at 600 mg/kg/day, po after 14 days; format: ADME, organism-based; design: dose 600 mg/kg/day, time < 24 hr, route oral; method in brief: as §1
[23] = AUC in mouse at 20 mg/kg, po; format: ADME, organism-based; design: dose 20 mg/kg, route oral; conditions: plasma
Cytochrome P450 2C9 = Cytochrome P450 2C9 (Homo sapiens, UniProt P11712); assay: Inhibition of human liver microsome CYP2C9; format: ADME, microsomes; method in brief: as §3
Sequence of Cytochrome P450 2C9 (P11712 whole entry): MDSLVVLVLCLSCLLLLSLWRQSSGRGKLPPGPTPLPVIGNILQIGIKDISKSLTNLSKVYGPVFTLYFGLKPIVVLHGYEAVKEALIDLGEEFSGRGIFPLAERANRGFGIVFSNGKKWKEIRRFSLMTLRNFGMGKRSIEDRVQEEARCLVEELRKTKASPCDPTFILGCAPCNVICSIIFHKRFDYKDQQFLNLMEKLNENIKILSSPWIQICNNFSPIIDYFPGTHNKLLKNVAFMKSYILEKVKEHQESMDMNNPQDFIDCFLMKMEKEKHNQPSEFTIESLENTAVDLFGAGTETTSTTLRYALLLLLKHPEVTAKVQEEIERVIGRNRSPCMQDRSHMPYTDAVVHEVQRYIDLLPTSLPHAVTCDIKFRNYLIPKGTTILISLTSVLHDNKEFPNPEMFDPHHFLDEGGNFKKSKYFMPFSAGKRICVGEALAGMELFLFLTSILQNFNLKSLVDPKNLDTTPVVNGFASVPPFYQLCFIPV

Streptococcus pneumoniae [24] = assay: Bactericidal activity against Streptococcus pneumoniae after 48 hrs by time kill study; format: functional, organism-based
Method in brief: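 Time-kill study: bacteria exposed continuously to drug at 2-16× the MIC and sampled over 48 h to assess eradication.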

[25] = Volume of distribution at steady state in Sprague-Dawley rat at 10 mg/kg, iv; format: ADME, organism-based; design: dose 10 mg/kg, route intravenous; conditions: in vivo, read-out: Vdss
Rattus norvegicus [26] = assay: Increase in bone marrow myeloid/erythroid ratio in Sprague-Dawley rat at 600 mg/kg/day, po after 14 days; format: ADME, organism-based; design: route oral; conditions: in vivo, 336 h
Rattus norvegicus [27] = assay: Bioavailability in Sprague-Dawley rat at 20 mg/kg, po; format: ADME, organism-based; conditions: in vivo
Cytochrome P450 1A2 = target: T2, Cytochrome P450 1A2 (Homo sapiens, UniProt P05177); assay: Inhibition of human liver microsome CYP1A2; format: ADME, microsomes; method in brief: as §3
T2 sequence (P05177 whole entry): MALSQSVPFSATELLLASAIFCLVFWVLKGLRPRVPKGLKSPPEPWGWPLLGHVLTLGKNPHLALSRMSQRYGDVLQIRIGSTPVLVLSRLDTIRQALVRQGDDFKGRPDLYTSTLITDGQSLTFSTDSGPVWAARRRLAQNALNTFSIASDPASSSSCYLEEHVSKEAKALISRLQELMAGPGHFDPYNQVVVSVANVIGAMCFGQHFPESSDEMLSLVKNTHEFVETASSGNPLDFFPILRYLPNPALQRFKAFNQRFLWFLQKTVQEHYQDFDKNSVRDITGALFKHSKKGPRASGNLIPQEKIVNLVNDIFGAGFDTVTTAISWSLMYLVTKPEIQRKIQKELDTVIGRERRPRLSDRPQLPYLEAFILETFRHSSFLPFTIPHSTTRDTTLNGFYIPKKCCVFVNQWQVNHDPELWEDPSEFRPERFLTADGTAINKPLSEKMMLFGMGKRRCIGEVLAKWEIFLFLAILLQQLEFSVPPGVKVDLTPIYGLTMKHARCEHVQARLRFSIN

[28] = Volume of distribution at steady state in dog at 4 mg/kg, iv; format: ADME, organism-based, Canis lupus familiaris; design: dose 4 mg/kg, route intravenous; conditions: in vivo, read-out: Vdss
Staphylococcus aureus [29] = assay: Antibacterial activity against methicillin-resistant Staphylococcus aureus SA1417 in po dosed CD1 mouse systemic infection model assessed as mortality after 7 days; format: functional
Canis familiaris [30] = assay: Bioavailability in dog at 20 mg/kg, po; format: ADME, organism-based, Canis lupus familiaris; conditions: in vivo
Streptococcus pyogenes = assay: Antibacterial activity against Streptococcus pyogenes C203 by micro-broth technology; format: functional
Staphylococcus aureus [31] = assay: Antibacterial activity against […] in po dosed CD1 mouse systemic infection model assessed as mortality after 7 days; format: functional

NC(=O)[C@H]1CN(c2ccc([C@H]3CC[S@+]([O-])CC3)c(F)c2)C(=O)O1
half-life [1]: 6.2 h
IC50 [2]: 546 µM
AUC at 24 h [3]: 223 µg·h/mL
MIC90 (Staphylococcus aureus [4]): 2 µg/mL (≈ 5.88 µM)
MIC90 (Streptococcus pneumoniae [5]): 2 µg/mL (≈ 5.88 µM)
Cmax [6]: 15900 ng/mL
Vd [7]: 3.3 L/kg
Activity (Rattus norvegicus [8]): 62%
Cmax [9]: 12300 ng/mL
clearance [10]: 25.2 mL/min/kg
Activity (Enterococcus): Active
IC50 (Cytochrome P450 3A4): > 900 µM
IC50 (Cytochrome P450 2D6): > 900 µM
half-life [11]: 5.8 h
IC50 (Cytochrome P450 2C19): > 900 µM
Activity (Rattus norvegicus [12]): 8%
MIC90 (Enterococcus faecium): 4 µg/mL (≈ 11.8 µM)
AUC (Canis familiaris [13]): 76.2 µg·h/mL
AUC (Rattus norvegicus [14]): 109 µg·h/mL
IC50 (Escherichia coli): 3.4 µM
MIC (Moraxella catarrhalis): > 8 µg/mL
Activity (Rattus norvegicus [15]): Toxic
MIC (Staphylococcus aureus [16]): 4 µg/mL (≈ 11.8 µM)
Activity (Staphylococcus): Active
half-life [17]: 1.5 h
PD50 (Staphylococcus aureus [18]): 1.25 mg/kg
Activity (Rattus norvegicus [19]): 8%
MIC (Haemophilus influenzae): > 8 µg/mL
Activity (Rattus norvegicus [20]): 8%
MIC90 (Enterococcus faecalis): 4 µg/mL (≈ 11.8 µM)
Cmax [21]: 17900 ng/mL
AUC at 24 h [22]: 619 µg·h/mL
AUC [23]: 48.3 µg·h/mL
IC50 (Cytochrome P450 2C9): > 900 µM
Activity (Streptococcus pneumoniae [24]): Active
Vd [25]: 6.2 L/kg
Ratio (Rattus norvegicus [26]): 4.5
F (Rattus norvegicus [27]): 83%
IC50 (Cytochrome P450 1A2): > 900 µM
Vd [28]: 0.7 L/kg
PD50 (Staphylococcus aureus [29]): 1.7 mg/kg
F (Canis familiaris [30]): 64%
MIC (Streptococcus pyogenes): 4 µg/mL (≈ 11.8 µM)
PD50 (Staphylococcus aureus [31]): <5 mg/kg
